Results reported in ChEMBL document CHEMBL1926538, “3,5-Disubstituted-thiazolidine-2,4-dione analogs as anticancer agents: design, synthesis and biological characterization” (Eur J Med Chem, 2012).
pIC50: −log10 of the molar value. Calls of active or inactive are those of the source. No cut-off for these calls is given here.

Legend:
[1] = target: MAP/microtubule affinity-regulating kinase 3 (Homo sapiens) (UniProt P27448); test: Inhibition of c-TAK1 at 10 uM
U-937 [2] = test: Induction of apoptosis in human U937 cells assessed as viable cells at 3 uM after 18 hrs by annexinV-propidium iodide staining-based flow cytometric analysis (reference value: 87.2%); assay type: functional; conditions: U-937, 18 h, read-out: Activity
U-937 [3] = test: Induction of apoptosis in human U937 cells assessed as late apoptotic cells at 3 uM after 3 hrs by annexinV-propidium iodide staining-based flow cytometric analysis (reference value: 8.6%); assay type: functional
U-937 [4] = test: Induction of apoptosis in human U937 cells assessed as viable cells at 3 uM after 3 hrs by annexinV-propidium iodide staining-based flow cytometric analysis (reference value: 86.3%); assay type: functional; conditions: U-937, 3 h, read-out: Activity
[5] = target: Serine/threonine-protein kinase Sgk1 (Homo sapiens) (UniProt O00141); test: Inhibition of SGK1 at 10 uM
[6] = target: Rho-associated protein kinase 2 (Homo sapiens) (UniProt O75116); test: Inhibition of ROCK2 at 10 uM
[7] = Induction of apoptosis in human M12 cells assessed as late apoptotic cells at 20 uM after 24 hrs by annexinV-propidium iodide staining-based flow cytometric analysis (reference value: 4.7%); assay type: functional
[8] = target: Cyclin-dependent kinase 2 (Homo sapiens) (UniProt P24941); test: Inhibition of CDK2 at 10 uM
U-937 [9] = test: Induction of apoptosis in human U937 cells assessed as viable cells at 3 uM after 6 hrs by annexinV-propidium iodide staining-based flow cytometric analysis (reference value: 80.3%); assay type: functional; conditions: U-937, 6 h, read-out: Activity
U-937 [10] = test: Induction of apoptosis in human U937 cells assessed as viable cells at 10 uM after 3 hrs by annexinV-propidium iodide staining-based flow cytometric analysis (reference value: 86.3%); assay type: functional; conditions: U-937, 3 h, read-out: Activity
U-937 [11] = test: Antiproliferative activity in human U937 cells assessed as inhibition of DNA synthesis at 10 to 30 uM after 24 hr by [3H]thymidine incorporation assay; assay type: functional, cell-based
Summary of the method: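 U937 cells, 2 × 10⁴/well, incubated with compound at various concentrations for 1 h or 24 h in presence of 1 µCi [³H]-thymidine. Cells harvested and counted by liquid scintillation. Incorporation expressed as % inhibition versus control. Significance by one-way ANOVA.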

[12] = target: Dual specificity mitogen-activated protein kinase kinase 1 (Homo sapiens) (UniProt Q02750); test: Inhibition of MEK1 at 10 uM
U-937 [13] = test: Induction of apoptosis in human U937 cells assessed as late apoptotic cells at 3 uM after 18 hrs by annexinV-propidium iodide staining-based flow cytometric analysis (reference value: 7.8%); assay type: functional
[14] = target: Serine/threonine-protein kinase Chk2 (Homo sapiens) (UniProt O96017); test: Inhibition of CHK2 at 10 uM
[15] = target: Phosphatidylinositol 4,5-bisphosphate 3-kinase catalytic subunit alpha isoform (Homo sapiens) (UniProt P42336); test: Inhibition of PI3Kalpha at 10 uM
[16] = target: Aurora kinase A (Homo sapiens) (UniProt O14965); test: Inhibition of aurora A kinase at 10 uM
U-937 [17] = test: Growth inhibition of human U937 cells after 24 hrs by MTS assay; assay type: functional, cell-based; conditions: U-937, 24 h
Summary of the method: (§1)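 Cells in RPMI 1640 with 10% heat-inactivated FBS, seeded 2 × 10⁴ cells/well and exposed 24 h. MTS reagent added, then 1 h further incubation at 37 °C, 5% CO₂. Formazan absorbance read at 490 nm. Viability expressed as percentage of untreated controls.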

DU-145 [18] = test: Induction of apoptosis in human DU145 cells assessed as early apoptotic cells at 20 uM after 24 hrs by annexinV-propidium iodide staining-based flow cytometric analysis (reference value: 3.8%); assay type: functional
U-937 [19] = test: Induction of apoptosis in human U937 cells assessed as early apoptotic cells at 10 uM after 6 hrs by annexinV-propidium iodide staining-based flow cytometric analysis (reference value: 4.6%); assay type: functional
[20] = target: Tyrosine-protein kinase SYK (Homo sapiens) (UniProt P43405); test: Inhibition of SYK at 10 uM
PC-3 = test: Growth inhibition of human PC3 cells after 24 hrs by MTS assay; assay type: functional, cell-based; summary of the method: as §1
[21] = Inhibition of PKGa at 10 uM
[22] = Induction of apoptosis in human M12 cells assessed as necrotic cells at 20 uM after 24 hrs by annexinV-propidium iodide staining-based flow cytometric analysis (reference value: 1.7%); assay type: functional
[23] = target: Tyrosine-protein kinase ABL1 (Homo sapiens) (UniProt P00519); test: Inhibition of ABL at 10 uM
U-937 [24] = test: Inhibition of PI3K-mediated Akt phosphorylation in human U937 cells at 3 uM after 1 hr by Western blot analysis; assay type: cell-based
[25] = target: Serine/threonine-protein kinase pim-2 (Homo sapiens) (UniProt Q9P1W9); test: Inhibition of PIM2 at 10 uM
U-937 [26] = test: Induction of apoptosis in human U937 cells assessed as late apoptotic cells at 10 uM after 6 hrs by annexinV-propidium iodide staining-based flow cytometric analysis (reference value: 13.8%); assay type: functional
[27] = Induction of apoptosis in human M12 cells assessed as early apoptotic cells at 20 uM after 24 hrs by annexinV-propidium iodide staining-based flow cytometric analysis (reference value: 13.6%); assay type: functional
[28] = target: Glycogen synthase kinase-3 beta (Homo sapiens) (UniProt P49841); test: Inhibition of GSK3-beta at 10 uM
[29] = target: Serine/threonine-protein kinase Chk1 (Homo sapiens) (UniProt O14757); test: Inhibition of CHK1 at 10 uM
U-937 [30] = test: inhibition of PI3K-mediated 4-EBP1 phosphorylation in human U937 cells 1 to 10 uM after 1 hr by Western blot analysis; assay type: cell-based
Summary of the method: (§2)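 Cells in RPMI 1640 with 10% heat-inactivated FBS, 37 °C, 5% CO2; treated in growing medium (DU145 24 h; U937 1 h at 5 × 10⁵/mL). Lysed by sonication in SDS sample buffer with protease inhibitors plus 1 mM orthovanadate and pyrophosphate, boiled 5 min. Blots blocked in 5% milk, primary antibodies 1:1000 overnight at 4 °C, HRP secondary 1:2000, chemiluminescence; α-tubulin loading control.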

[31] = target: RAF proto-oncogene serine/threonine-protein kinase (Homo sapiens) (UniProt P04049); test: Inhibition of raf-mediated MEK phosphorylation in human U937 cells at 3 uM after 1 hr by Western blot analysis; assay type: cell-based; conditions: U-937; summary of the method: as §2
[32] = Inhibition of MSK2 at 10 uM
[33] = Inhibition of P70S6K at 10 uM
[34] = target: Dual specificity mitogen-activated protein kinase kinase 2 (Homo sapiens) (UniProt P36507); test: Inhibition of MEK2 at 10 uM
DU-145 [35] = test: Growth inhibition of human DU145 cells after 24 hrs by MTS assay; assay type: functional, cell-based; summary of the method: as §1
[36] = target: Tyrosine-protein kinase Lck (Homo sapiens) (UniProt P06239); test: Inhibition of LCK at 10 uM
Tyrosine-protein kinase Lck (Homo sapiens), sequence (P06239 2-509 limits assumed): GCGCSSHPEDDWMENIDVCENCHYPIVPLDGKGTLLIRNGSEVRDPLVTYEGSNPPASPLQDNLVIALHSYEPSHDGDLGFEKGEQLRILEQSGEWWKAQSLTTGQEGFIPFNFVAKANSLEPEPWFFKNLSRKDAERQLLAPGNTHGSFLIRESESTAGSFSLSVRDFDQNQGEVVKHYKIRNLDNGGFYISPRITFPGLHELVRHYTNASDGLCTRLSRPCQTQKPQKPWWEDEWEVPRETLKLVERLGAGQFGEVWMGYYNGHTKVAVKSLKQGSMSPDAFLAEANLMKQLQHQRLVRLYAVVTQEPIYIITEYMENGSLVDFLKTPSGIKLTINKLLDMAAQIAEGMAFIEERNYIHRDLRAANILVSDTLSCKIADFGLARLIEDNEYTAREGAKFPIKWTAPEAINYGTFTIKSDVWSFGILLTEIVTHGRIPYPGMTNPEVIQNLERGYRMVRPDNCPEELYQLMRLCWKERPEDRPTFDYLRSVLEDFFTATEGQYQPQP

Dual specificity mitogen-activated protein kinase kinase 1 (Homo sapiens), sequence (Q02750 whole entry): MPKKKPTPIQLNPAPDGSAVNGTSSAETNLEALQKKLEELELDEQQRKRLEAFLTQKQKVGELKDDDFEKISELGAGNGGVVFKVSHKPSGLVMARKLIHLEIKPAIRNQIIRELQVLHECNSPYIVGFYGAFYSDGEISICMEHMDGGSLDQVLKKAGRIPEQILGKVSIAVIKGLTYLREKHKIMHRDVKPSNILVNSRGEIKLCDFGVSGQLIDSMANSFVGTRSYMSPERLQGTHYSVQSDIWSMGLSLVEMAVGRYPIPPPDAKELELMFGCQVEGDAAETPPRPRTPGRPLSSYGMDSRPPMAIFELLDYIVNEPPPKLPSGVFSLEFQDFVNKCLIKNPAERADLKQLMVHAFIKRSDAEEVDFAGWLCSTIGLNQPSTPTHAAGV
Serine/threonine-protein kinase pim-2 (Homo sapiens), sequence (Q9P1W9 whole entry, looked up): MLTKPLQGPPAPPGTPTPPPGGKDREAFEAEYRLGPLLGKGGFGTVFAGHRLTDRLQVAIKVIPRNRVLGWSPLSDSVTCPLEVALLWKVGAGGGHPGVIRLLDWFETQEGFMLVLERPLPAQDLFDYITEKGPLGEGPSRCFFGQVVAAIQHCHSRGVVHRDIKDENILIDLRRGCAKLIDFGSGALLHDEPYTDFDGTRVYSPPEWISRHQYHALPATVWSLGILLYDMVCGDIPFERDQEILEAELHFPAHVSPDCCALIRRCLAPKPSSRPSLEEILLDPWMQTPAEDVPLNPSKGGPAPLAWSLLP
Serine/threonine-protein kinase Sgk1 (Homo sapiens), sequence (O00141 whole entry): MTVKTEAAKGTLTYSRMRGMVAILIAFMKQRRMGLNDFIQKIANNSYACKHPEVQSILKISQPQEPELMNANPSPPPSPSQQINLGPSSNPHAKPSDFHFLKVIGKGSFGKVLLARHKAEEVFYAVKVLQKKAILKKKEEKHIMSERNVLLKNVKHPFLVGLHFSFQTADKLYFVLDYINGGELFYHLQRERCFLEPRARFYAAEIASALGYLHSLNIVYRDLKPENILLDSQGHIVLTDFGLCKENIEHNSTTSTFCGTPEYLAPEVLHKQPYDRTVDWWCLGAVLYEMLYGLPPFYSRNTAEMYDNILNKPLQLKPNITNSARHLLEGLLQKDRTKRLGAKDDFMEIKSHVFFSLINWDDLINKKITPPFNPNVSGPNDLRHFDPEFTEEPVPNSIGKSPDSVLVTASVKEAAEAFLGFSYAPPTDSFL
MAP/microtubule affinity-regulating kinase 3 (Homo sapiens), sequence (P27448 whole entry, looked up): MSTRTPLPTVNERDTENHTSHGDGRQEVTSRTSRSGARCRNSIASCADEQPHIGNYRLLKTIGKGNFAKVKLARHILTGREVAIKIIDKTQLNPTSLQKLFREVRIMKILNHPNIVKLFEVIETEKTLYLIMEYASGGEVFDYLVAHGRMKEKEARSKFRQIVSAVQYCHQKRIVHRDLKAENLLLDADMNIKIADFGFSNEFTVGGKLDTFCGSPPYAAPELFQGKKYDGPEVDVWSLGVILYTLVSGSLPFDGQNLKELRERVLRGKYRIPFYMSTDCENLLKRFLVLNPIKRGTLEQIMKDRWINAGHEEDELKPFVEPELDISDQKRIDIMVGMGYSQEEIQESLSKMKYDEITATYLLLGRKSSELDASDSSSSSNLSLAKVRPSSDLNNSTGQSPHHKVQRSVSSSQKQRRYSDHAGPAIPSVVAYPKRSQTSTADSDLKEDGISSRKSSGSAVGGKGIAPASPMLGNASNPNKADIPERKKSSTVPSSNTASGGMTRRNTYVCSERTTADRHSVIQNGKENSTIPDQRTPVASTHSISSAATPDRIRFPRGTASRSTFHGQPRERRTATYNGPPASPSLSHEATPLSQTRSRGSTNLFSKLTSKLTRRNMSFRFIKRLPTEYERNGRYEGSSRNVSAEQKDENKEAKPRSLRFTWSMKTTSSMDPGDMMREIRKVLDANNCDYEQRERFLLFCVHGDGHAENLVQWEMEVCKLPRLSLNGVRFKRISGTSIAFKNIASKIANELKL
Serine/threonine-protein kinase Chk2 (Homo sapiens), sequence (O96017 whole entry, canonical isoform): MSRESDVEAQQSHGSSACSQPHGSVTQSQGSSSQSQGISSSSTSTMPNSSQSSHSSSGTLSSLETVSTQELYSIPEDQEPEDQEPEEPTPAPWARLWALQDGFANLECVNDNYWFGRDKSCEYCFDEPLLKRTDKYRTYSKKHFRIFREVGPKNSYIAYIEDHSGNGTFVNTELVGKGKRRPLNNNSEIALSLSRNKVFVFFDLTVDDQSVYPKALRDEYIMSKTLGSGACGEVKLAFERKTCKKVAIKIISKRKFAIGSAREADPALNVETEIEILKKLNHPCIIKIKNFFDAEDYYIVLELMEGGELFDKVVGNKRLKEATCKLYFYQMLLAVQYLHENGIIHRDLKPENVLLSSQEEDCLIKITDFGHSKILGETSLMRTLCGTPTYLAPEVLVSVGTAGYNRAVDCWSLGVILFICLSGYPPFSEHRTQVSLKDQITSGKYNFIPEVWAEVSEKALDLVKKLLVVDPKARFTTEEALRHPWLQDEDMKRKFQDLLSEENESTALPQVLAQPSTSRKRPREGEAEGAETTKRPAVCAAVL
Serine/threonine-protein kinase Chk1 (Homo sapiens), sequence (O14757 whole entry): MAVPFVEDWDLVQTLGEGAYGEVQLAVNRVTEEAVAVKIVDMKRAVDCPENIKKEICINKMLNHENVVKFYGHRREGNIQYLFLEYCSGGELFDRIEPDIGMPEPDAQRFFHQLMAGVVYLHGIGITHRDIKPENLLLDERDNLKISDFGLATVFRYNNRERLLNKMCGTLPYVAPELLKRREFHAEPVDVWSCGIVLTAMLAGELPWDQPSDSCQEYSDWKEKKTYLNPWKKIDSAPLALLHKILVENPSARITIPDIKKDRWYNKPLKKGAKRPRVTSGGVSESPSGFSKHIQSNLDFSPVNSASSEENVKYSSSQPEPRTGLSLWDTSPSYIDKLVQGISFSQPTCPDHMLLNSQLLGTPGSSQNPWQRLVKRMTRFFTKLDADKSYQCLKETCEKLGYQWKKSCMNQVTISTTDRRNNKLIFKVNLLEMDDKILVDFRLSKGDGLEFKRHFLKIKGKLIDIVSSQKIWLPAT
Rho-associated protein kinase 2 (Homo sapiens), sequence (O75116 whole entry, looked up): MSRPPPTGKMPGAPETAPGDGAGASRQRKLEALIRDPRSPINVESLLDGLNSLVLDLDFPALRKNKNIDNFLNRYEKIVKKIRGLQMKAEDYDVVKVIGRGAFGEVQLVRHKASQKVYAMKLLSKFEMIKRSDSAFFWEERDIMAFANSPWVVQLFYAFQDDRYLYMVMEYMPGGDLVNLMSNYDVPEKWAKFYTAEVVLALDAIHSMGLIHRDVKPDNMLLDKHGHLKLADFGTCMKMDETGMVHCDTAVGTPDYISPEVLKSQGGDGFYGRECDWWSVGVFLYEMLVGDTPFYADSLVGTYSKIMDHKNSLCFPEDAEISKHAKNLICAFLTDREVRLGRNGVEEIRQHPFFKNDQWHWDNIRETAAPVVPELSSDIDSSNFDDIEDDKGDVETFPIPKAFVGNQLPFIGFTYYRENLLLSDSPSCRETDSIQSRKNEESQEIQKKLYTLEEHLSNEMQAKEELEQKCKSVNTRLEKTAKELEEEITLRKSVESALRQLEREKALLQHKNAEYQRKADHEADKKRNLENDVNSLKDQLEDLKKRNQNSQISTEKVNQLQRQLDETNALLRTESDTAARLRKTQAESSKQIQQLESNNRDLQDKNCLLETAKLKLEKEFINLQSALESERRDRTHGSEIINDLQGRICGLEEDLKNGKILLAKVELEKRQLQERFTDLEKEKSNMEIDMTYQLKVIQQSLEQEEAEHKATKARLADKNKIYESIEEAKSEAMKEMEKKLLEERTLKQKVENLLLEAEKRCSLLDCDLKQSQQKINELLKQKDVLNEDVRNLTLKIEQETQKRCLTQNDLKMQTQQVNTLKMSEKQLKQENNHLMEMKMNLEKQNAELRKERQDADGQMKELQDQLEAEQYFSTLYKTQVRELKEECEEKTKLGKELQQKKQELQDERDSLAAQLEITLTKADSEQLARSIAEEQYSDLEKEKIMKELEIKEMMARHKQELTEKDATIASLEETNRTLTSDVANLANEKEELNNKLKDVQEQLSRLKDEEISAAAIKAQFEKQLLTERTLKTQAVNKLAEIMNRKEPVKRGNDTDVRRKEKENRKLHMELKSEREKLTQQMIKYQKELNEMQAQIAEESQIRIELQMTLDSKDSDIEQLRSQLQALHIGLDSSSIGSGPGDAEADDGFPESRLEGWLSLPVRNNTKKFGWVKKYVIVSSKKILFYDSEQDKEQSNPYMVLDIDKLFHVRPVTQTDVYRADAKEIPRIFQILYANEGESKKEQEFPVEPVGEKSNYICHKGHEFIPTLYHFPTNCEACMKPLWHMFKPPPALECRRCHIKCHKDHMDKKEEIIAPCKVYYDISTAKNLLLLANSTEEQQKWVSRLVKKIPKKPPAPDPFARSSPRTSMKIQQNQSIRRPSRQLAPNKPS

NCCN1C(=O)S/C(=C\CCC2CCCCC2)C1=O
inhibition [1]: 6%
viability at 3 µM (U-937 [2]): 90.1%
Activity (U-937 [3]): 7.7%
viability at 3 µM (U-937 [4]): 86.9%
inhibition [5]: 14%
inhibition [6]: -1%
Activity [7]: 60.5%
inhibition [8]: -2%
viability at 3 µM (U-937 [9]): 75.7%
viability at 10 µM (U-937 [10]): 62.8%
Activity (U-937 [11]): Active
inhibition [12]: 69%
Activity (U-937 [13]): 5.7%
inhibition [14]: 8%
inhibition [15]: 45%
inhibition [16]: -4%
pIC50 (U-937 [17]): 5.47
Activity (DU-145 [18]): 8.3%
Activity (U-937 [19]): 14.2%
inhibition [20]: 9%
growth inhibition (GI) (PC-3): Active
inhibition [21]: -2%
Activity [22]: 5.2%
inhibition [23]: 6%
inhibition (U-937 [24]): Active
inhibition [25]: 38%
Activity (U-937 [26]): 40.2%
Activity [27]: 29.2%
inhibition [28]: 0%
inhibition [29]: 11%
inhibition (U-937 [30]): Active
inhibition [31]: Active
inhibition [32]: 3%
inhibition [33]: 5%
inhibition [34]: 27%
growth inhibition (GI) (DU-145 [35]): Active
inhibition [36]: 4%
